# Laboratory results as given in ChEMBL document CHEMBL1154102, “Nucleoside-amino acid conjugates: An alternative route to the design of ribonuclease A inhibitors” (Bioorg Med Chem, 2009).
# The source made the active and inactive calls. The rule behind the calls is not given here.
# Experiments:
# [1] = molecular target: T1, Ribonuclease pancreatic (Bos taurus) (UniProt P61823); assay: Inhibition of bovine pancreatic RNase A assessed as tRNA degradation at 0.92 mM after 6 hrs using ethidium bromide staining by agarose gel-based assay
# T1 sequence (whole entry): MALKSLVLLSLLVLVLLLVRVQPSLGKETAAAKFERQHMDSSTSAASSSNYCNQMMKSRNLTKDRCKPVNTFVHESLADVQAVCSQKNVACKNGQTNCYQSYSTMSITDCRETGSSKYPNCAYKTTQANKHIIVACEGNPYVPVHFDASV
# How it was run: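 RNase A (0.66 µM stock) preincubated with varying volumes of compound (0.92 mM stock) 6 h at 37 °C. Aliquots mixed with tRNA (5.0 mg/ml) and glycerol/bromophenol blue sample buffer, 30 min further incubation, then run on 1.1% agarose in TAE pH 8.0. Undegraded tRNA seen by ethidium bromide staining under UV.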
# [2] = molecular target: T1, Ribonuclease pancreatic (Bos taurus); assay: Inhibition of bovine pancreatic RNase A assessed as tRNA degradation at 0.50 mM after 2 hrs by precipitation assay
# How it was run: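 Bond precipitation method. RNase A with conjugate (1 mM stock) preincubated 2 h at 37 °C; aliquot added to tRNA (5 mg/ml) in Tris-HCl pH 7.5 with 5 mM EDTA and 0.5 mg/ml HSA, 30 min at 25 °C. Quenched with ice-cold 1.14 N perchloric acid/6 mM uranyl acetate, 30 min on ice, centrifuged; supernatant diluted, A260 compared to control.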
# [3] = molecular target: T1, Ribonuclease pancreatic (Bos taurus); assay: Inhibition of bovine pancreatic RNase A at 5 uM by fluorescence assay
# How it was run: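 Fluorimetric titration, 1 cm cuvette, excitation 295 nm: 5 µM ligand in 20 mM phosphate pH 7.0 with 50 mM NaCl, RNase A added stepwise to a final 17.5 µM; change in emission intensity followed.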
# Ribonuclease pancreatic = molecular target: T2, Ribonuclease pancreatic (Bos taurus, UniProt P61823); assay: Inhibition of bovine pancreatic RNase A by spectrophotometric assay
# T2 sequence (P61823 whole entry): T1 sequence (whole entry)
# [4] = molecular target: T1, Ribonuclease pancreatic (Bos taurus); assay: Inhibition of bovine pancreatic RNase A assessed as change in pKa of His-12 by NMR spectroscopy
# How it was run: (§1)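 RNase A H/D exchanged in D2O (50 °C, 20 min, lyophilized, three cycles), redissolved in D2O with 0.17 M NaCl and 0.5 mM DSS; ligand:enzyme molar ratio 5:1; pH* 3–8 set with DCl/NaOD, uncorrected. 1H NMR at 400 MHz, 22.5 °C, 100 scans, 2 s acquisition; His C-2 shifts vs DSS fitted to titration equations for pKa; pK2 used.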
# [5] = molecular target: T1, Ribonuclease pancreatic (Bos taurus); assay: Inhibition of bovine pancreatic RNase A assessed as change in pKa of His-105 by NMR spectroscopy; how it was run: as §1
# [6] = molecular target: T1, Ribonuclease pancreatic (Bos taurus); assay: Inhibition of bovine pancreatic RNase A assessed as change in pKa of His-119 by NMR spectroscopy; how it was run: as §1
Activity [1],Activity [2],Activity [3],Ki (Ribonuclease pancreatic) [µM],Activity [4],Activity [5],Activity [6],Compound
Active,Active,Active,,,,,Cc1cn([C@H]2C[C@H](NC(=O)C(N)Cc3c[nH]c4ccccc34)[C@@H](CO)O2)c(=O)[nH]c1=O (stereo not given in full)
,,,7,,,,Nc1ccn([C@@H]2O[C@H](CO)[C@@H](O)[C@H]2OP(=O)(O)O)c(=O)n1
Active,Active,,451,,,,Cc1cn([C@H]2C[C@H](NC(=O)C(N)Cc3ccc(O)cc3)[C@@H](CO)O2)c(=O)[nH]c1=O (stereo not given in full)
,,,,inactive,inactive,inactive,Cc1cn([C@H]2C[C@H](NC(=O)C(N)CC(C)C)[C@@H](CO)O2)c(=O)[nH]c1=O (stereo not given in full)
